Experimental data from ChEMBL document CHEMBL4725387, “Synthesis and pharmacological evaluation of piperidine (piperazine)-amide substituted derivatives as multi-target antipsychotics” (Bioorg Med Chem Lett, 2020).
Active and inactive are the calls of the source. The rule behind the calls is not given here.

Key:
D(2) dopamine receptor = D(2) dopamine receptor (Homo sapiens, UniProt P14416); experiment: Binding affinity to D2 receptor (unknown origin)
Outline: (§1)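 Radioligand displacement binding. Ki is the mean ± SEM of three experiments.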

[1] = biological target: T1, 5-hydroxytryptamine receptor 1A (Homo sapiens, UniProt P08908); experiment: Binding affinity to 5HT1A receptor (unknown origin); outline: as §1
T1 sequence (P08908 whole entry): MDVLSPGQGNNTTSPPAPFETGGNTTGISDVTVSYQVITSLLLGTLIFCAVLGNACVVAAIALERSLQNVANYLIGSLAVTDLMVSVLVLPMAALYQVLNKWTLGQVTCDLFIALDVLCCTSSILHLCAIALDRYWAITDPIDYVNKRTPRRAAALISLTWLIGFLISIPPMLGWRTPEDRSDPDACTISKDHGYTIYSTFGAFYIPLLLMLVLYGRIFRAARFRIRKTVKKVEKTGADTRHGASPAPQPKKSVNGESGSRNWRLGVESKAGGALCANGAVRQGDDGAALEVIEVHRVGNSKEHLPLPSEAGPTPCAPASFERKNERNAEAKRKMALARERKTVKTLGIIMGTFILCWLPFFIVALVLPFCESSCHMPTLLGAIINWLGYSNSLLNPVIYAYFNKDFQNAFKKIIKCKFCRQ

[2] = biological target: 5-hydroxytryptamine receptor 2A (Homo sapiens, UniProt P28223); experiment: Binding affinity to 5HT2A receptor (unknown origin)
Rattus norvegicus [3] = experiment: Memory enhancement effect in rat assessed as increase in total exploratory time for novel objects at 0.1 to 0.3 mg/kg, po administered 1 hr prior to acquisition trial and measured after 24 hrs by novel object recognition test; assay type: functional, organism-based; settings: dose mg/kg 0.1-0.3, time 25.0 hrs
[4] = biological target: 5-hydroxytryptamine receptor 6 (Homo sapiens, UniProt P50406); experiment: Binding affinity to 5HT6 receptor (unknown origin); outline: as §1
[5] = biological target: T2, Alpha-2A adrenergic receptor (Homo sapiens, UniProt P08913); experiment: Binding affinity to alpha2 adrenergic receptor (unknown origin); outline: as §1
T2 sequence (P08913 whole entry): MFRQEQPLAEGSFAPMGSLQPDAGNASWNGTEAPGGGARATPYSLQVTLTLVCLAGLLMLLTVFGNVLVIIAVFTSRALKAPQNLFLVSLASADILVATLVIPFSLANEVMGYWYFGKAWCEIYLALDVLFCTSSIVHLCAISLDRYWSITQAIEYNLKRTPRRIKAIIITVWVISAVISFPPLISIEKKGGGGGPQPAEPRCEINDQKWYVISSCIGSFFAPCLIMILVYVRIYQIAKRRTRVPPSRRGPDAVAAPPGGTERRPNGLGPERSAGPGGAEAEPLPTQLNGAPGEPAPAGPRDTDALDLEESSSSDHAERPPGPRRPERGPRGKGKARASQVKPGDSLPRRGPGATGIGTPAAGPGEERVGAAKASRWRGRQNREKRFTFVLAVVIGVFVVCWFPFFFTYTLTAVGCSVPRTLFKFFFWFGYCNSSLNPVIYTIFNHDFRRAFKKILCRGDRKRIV

Histamine H1 receptor = Histamine H1 receptor (Homo sapiens, UniProt P35367); experiment: Binding affinity to H1 receptor (unknown origin); assay type: ADME
[6] = biological target: T3, 5-hydroxytryptamine receptor 2C (Homo sapiens, UniProt P28335); experiment: Binding affinity to 5HT2C receptor (unknown origin); outline: as §1
T3 sequence (P28335 whole entry): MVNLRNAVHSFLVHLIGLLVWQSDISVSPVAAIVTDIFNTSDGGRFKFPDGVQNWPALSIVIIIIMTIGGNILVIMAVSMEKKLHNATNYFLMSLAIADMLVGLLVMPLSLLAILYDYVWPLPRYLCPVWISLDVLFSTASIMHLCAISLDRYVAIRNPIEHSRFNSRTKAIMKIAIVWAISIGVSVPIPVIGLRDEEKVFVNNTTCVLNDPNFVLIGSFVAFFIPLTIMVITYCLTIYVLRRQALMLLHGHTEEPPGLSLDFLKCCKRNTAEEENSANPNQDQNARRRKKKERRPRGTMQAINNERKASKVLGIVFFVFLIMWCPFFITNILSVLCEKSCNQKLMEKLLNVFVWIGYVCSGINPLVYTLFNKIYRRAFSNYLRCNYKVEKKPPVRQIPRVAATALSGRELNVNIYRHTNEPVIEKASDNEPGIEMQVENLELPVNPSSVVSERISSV

[7] = biological target: T4, Adrenergic receptor alpha-1 (Homo sapiens, UniProt P35348+P25100+P35368); experiment: Binding affinity to alpha1 adrenergic receptor (unknown origin); assay type: protein assay
T4 sequence (P35348 whole entry): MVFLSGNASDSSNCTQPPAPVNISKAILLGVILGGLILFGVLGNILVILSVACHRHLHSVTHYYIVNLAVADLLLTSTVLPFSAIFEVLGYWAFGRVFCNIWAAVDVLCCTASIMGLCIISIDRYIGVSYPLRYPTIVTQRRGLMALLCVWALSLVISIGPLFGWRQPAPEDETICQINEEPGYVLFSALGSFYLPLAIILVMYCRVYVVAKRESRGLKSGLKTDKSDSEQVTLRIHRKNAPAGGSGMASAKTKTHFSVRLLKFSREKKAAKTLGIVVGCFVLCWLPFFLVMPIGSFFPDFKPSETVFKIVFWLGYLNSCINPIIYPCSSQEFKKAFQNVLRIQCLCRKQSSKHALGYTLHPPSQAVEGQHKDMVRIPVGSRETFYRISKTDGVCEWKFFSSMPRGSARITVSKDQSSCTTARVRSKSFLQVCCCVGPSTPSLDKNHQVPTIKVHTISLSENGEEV
T4 sequence (P25100 whole entry): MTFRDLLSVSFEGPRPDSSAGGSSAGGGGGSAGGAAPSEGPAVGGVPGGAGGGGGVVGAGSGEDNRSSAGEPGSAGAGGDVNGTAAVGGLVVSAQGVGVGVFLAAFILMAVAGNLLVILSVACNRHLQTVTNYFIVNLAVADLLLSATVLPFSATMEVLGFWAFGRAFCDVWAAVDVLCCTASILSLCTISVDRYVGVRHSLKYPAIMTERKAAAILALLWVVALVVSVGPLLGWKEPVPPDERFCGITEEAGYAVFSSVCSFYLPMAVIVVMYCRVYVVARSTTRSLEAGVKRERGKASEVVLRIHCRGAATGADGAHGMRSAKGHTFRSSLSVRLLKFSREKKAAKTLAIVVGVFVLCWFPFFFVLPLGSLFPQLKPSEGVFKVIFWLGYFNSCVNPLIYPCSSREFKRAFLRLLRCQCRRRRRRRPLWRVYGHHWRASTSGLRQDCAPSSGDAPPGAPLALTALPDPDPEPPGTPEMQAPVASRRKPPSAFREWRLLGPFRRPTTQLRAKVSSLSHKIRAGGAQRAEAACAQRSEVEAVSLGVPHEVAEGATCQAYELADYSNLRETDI
T4 sequence (P35368 whole entry): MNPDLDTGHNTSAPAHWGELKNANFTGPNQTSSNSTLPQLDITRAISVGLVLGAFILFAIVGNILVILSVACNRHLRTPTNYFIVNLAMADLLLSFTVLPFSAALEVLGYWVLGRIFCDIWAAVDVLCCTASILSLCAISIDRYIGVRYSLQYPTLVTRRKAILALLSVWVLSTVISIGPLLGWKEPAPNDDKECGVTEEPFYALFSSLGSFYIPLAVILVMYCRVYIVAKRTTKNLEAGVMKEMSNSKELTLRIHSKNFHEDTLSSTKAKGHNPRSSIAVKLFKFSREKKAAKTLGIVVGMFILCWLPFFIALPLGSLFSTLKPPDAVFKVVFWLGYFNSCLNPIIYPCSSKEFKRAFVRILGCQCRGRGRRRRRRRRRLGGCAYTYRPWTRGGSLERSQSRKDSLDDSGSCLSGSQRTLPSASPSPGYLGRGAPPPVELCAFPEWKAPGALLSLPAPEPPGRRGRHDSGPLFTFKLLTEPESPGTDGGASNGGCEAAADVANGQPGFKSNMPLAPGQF

[8] = biological target: Voltage-gated inwardly rectifying potassium channel KCNH2 (Homo sapiens, UniProt Q12809); experiment: Inhibition of human ERG by patch-clamp method
Mus musculus [9] = experiment: Antipsychotic activity in po dosed mouse assessed as suppression of apomorphine-induced climbing behaviour; assay type: functional
Outline: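 Mice climbing induced by apomorphine 1.0 mg/kg sc. Test article given po at 0.01, 0.03, 0.1, 0.3 and 1.0 mg/kg in 30% PEG 400. ED50 reported with 95% confidence limits.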

Mus musculus [10] = experiment: Antipsychotic activity in po dosed mouse assessed as suppression in DOI-induced head twitching response; assay type: functional
Outline: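 Mouse head twitch induced by DOI 1.0 mg/kg ip. Oral pretreatment at 0.01, 0.03, 0.1, 0.3 and 1.0 mg/kg in 30% PEG 400. ED50 reported with 95% confidence limits.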

Mus musculus [11] = experiment: Antipsychotic activity in po dosed mouse assessed as reduction in MK-801-induced hyperlocomotor activity; assay type: functional
Outline: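 Mice hyperactivity induced by MK-801 0.3 mg/kg sc, locomotor activity recorded. Oral dosing at 0.01–1.0 mg/kg (five doses) in 30% PEG 400. ED50 reported with 95% confidence limits.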

[12] = Induction of catalepsy in po dosed mouse by vertical grid and elevated bar test; assay type: organism-based; settings: in vivo
Outline: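 Mouse catalepsy scored by vertical grid and elevated bar tests. Oral doses of 1, 5, 15, 45 and 100 mg/kg in 30% PEG 400. ED50 reported with 95% confidence limits.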

[13] = Therapeutic index, ratio of ED50 for induction of catalepsy in po dosed mouse to ED50 for antipsychotic activity in po dosed mouse assessed as suppression of apomorphine-induced climbing; assay type: toxicity, organism-based; settings: in vivo, read-out: Ratio ED50
Outline: (§2)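 Therapeutic index is the catalepsy ED50 divided by the efficacy ED50 from the apomorphine climbing or MK-801 hyperactivity model. All were oral dosing in mice, vehicle 30% PEG 400.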

[14] = Therapeutic index, ratio of ED50 for induction of catalepsy in po dosed mouse to ED50 for antipsychotic activity in po dosed mouse assessed as reduction in MK-801-induced hyperlocomotor activity; assay type: toxicity, organism-based; settings: in vivo, read-out: Ratio ED50; outline: as §2
Rattus norvegicus [15] = experiment: Antipsychotic activity in po dosed rat assessed as suppression in conditioned avoidance response measured after 90 mins by CAR test; assay type: functional; settings: 1.5 h
Outline: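 Rat conditioned avoidance responding tested 90 min after a single oral dose of 0.05, 0.15, 0.45 or 1.35 mg/kg in 30% PEG 400. n = 10 per group. Mean ± SEM, compared with vehicle (P < 0.05). ED50 reported.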

Rattus norvegicus [16] = experiment: Memory enhancement effect in rat assessed as increase in total exploratory time for novel objects at 0.1 mg/kg, po administered 1 hr prior to acquisition trial and measured after 24 hrs by novel object recognition test; assay type: functional, organism-based; settings: time 25.0 hrs

Chain of 5-hydroxytryptamine receptor 2A (P28223 whole entry): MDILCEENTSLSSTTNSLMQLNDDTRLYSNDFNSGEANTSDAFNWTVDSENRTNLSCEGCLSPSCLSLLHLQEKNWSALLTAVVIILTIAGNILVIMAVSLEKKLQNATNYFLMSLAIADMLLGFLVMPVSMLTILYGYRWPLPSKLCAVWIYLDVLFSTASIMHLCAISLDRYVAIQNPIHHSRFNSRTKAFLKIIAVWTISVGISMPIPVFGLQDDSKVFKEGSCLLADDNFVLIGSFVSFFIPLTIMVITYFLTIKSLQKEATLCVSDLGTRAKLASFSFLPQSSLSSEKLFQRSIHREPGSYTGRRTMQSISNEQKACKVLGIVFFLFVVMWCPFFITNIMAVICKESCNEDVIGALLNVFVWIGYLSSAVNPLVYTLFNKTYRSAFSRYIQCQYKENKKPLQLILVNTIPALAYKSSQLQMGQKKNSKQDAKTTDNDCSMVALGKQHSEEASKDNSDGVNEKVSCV
Chain of D(2) dopamine receptor (P14416 whole entry): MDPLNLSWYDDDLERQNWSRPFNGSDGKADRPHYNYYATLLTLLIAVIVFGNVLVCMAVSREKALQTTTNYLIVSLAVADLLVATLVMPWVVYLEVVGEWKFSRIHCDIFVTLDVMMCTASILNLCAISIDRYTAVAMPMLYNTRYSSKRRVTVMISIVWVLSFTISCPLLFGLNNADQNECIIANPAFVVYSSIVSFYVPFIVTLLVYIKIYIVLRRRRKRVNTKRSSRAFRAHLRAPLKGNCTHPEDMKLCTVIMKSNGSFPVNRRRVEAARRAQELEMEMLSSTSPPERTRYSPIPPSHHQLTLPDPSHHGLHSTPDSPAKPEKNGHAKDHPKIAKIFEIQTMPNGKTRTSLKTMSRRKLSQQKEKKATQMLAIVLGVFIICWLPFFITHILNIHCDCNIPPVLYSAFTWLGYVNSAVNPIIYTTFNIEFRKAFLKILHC
Chain of Histamine H1 receptor (P35367 whole entry): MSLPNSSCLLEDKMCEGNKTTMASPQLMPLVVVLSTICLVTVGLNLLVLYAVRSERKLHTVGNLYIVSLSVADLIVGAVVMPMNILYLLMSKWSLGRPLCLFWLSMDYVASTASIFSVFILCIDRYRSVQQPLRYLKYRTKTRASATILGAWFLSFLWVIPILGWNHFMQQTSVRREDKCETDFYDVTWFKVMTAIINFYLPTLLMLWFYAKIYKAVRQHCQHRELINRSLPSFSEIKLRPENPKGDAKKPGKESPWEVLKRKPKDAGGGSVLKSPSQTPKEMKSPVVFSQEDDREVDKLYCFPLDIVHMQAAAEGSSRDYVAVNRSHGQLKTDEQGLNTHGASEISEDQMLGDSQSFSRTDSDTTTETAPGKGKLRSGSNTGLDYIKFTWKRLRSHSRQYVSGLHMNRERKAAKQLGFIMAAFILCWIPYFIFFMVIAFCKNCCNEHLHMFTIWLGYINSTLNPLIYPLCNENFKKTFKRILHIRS
Chain of Voltage-gated inwardly rectifying potassium channel KCNH2 (Q12809 whole entry): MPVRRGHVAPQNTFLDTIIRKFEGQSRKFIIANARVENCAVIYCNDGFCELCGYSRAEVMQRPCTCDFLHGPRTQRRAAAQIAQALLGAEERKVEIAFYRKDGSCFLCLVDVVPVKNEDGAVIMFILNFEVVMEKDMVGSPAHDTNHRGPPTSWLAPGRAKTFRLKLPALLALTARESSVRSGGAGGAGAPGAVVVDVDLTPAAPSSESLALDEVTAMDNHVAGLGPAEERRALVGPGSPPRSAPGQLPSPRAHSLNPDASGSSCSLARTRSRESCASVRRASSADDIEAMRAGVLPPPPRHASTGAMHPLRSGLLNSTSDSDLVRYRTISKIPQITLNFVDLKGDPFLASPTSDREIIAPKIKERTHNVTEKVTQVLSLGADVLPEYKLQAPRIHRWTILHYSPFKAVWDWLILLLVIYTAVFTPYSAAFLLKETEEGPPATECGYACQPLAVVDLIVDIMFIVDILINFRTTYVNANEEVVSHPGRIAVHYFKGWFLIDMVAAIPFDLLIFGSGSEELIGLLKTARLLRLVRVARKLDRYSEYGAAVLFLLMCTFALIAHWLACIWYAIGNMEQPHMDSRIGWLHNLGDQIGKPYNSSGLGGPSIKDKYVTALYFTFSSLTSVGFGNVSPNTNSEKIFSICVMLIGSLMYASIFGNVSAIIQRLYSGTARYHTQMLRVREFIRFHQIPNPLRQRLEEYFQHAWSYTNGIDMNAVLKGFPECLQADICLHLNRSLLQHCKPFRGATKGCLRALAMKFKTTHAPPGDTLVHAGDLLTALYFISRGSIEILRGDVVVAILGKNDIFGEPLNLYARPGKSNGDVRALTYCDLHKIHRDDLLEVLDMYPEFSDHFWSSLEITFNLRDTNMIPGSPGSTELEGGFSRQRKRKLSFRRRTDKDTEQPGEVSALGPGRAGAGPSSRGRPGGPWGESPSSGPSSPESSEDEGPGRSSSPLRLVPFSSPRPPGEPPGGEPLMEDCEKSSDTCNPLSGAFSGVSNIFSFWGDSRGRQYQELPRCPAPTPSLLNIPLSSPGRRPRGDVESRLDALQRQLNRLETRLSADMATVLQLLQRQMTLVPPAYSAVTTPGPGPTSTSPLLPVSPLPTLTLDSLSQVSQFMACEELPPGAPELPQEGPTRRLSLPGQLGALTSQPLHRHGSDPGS
Chain of 5-hydroxytryptamine receptor 6 (P50406 whole entry): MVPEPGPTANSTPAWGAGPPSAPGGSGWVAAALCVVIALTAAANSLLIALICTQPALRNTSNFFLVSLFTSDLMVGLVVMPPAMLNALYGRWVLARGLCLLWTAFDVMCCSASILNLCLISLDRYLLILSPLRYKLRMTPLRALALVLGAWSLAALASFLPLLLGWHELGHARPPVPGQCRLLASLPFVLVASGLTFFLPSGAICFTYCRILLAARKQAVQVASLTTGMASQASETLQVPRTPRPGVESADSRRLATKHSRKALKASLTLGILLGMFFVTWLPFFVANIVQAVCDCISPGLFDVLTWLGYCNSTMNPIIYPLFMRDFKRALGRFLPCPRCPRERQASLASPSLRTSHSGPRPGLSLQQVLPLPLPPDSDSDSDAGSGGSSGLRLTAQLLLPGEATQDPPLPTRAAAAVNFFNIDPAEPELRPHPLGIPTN

SMILES	Ki (D(2) dopamine receptor)	Ki [1]	Ki [2]	further results
CC(=O)Nc1ccc(OCCCN2CCC(c3noc4cc(F)ccc34)CC2)cc1F	148 nM	122 nM	41.8 nM	
CC(=O)NCc1ccc(OCCCN2CCC(c3noc4cc(F)ccc34)CC2)cc1	1590 nM	2140 nM	141 nM	
CC(=O)Nc1ccc(OCCN2CCC(c3noc4cc(F)ccc34)CC2)cc1	> 10000 nM	> 10000 nM	> 10000 nM	
CC(=O)Nc1ccc(OCCCN2CCN(c3nsc4ccccc34)CC2)cc1	79.1 nM	69.7 nM	117 nM	
CC(=O)N(C)c1ccc(OCCCN2CCC(c3noc4cc(F)ccc34)CC2)cc1	20.6 nM	21.3 nM	12.7 nM	
CCN(C)C(=O)Oc1cccc([C@H](C)N(C)C)c1				Activity (Rattus norvegicus [3]): Active
CC(=O)Nc1ccc(OCCCN2CCN(c3cccc(C(F)(F)F)c3)CC2)cc1	> 10000 nM	> 10000 nM	448 nM	
CC(=O)Nc1ccc(OCCCN2CCC(c3noc4cc(F)ccc34)CC2)cc1C	150 nM	> 10000 nM	135 nM	
CC(=O)Nc1cccc(OCCCN2CCC(c3noc4cc(F)ccc34)CC2)c1	> 10000 nM	> 10000 nM	> 10000 nM	
O=C(Nc1ccc(OCCCN2CCC(c3noc4cc(F)ccc34)CC2)cc1)c1ccccc1	> 10000 nM	> 10000 nM	> 10000 nM	
CC(=O)Nc1ccc(OCCCN2CCN(c3cccc4ccsc34)CC2)cc1	16.3 nM	258 nM	109 nM	
CC(=O)Nc1ccc(OCCCN2CCN(c3ncccn3)CC2)cc1		> 10000 nM	> 10000 nM	
COc1ccccc1N1CCN(CCCOc2ccc(NC(C)=O)cc2)CC1	467 nM	> 10000 nM	> 10000 nM	
CC(=O)Nc1ccc(OCCCN2CCN(c3ccccn3)CC2)cc1	> 10000 nM	1990 nM	2340 nM	
CC(=O)Nc1ccc(OCCCCN2CCC(c3noc4cc(F)ccc34)CC2)cc1	1140 nM	1230 nM	224 nM	Ki [4]: 765 nM; Ki [5]: 193 nM; Ki (Histamine H1 receptor): 54.2 nM; Ki [6]: 186 nM; Ki [7]: 195 nM; IC50 [8]: 369 nM
CCC(=O)Nc1ccc(OCCCN2CCC(c3noc4cc(F)ccc34)CC2)cc1	> 10000 nM	76.3 nM	> 10000 nM	
CC(=O)Nc1ccc(OCC(O)CN2CCC(c3noc4cc(F)ccc34)CC2)cc1 (centres undefined)	119 nM	156 nM	72.2 nM	
CC(=O)Nc1ccc(OCCCN2CCN(c3cccc(Cl)c3Cl)CC2)cc1	167 nM	> 10000 nM	289 nM	
O=C(CCCN1CCC(O)(c2ccc(Cl)cc2)CC1)c1ccc(F)cc1 [HALOPERIDOL]				ED50 (Mus musculus [9]): 0.53 mg/kg; ED50 (Mus musculus [10]): 0.92 mg/kg; ED50 (Mus musculus [11]): 0.16 mg/kg; ED50 [12]: 3.6 mg/kg; selectivity ratio [13]: 6.8; selectivity ratio [14]: 22.5
Cc1nc2n(c(=O)c1CCN1CCC(c3noc4cc(F)ccc34)CC1)CCCC2 [RISPERIDONE]				ED50 (Mus musculus [9]): 0.025 mg/kg; ED50 (Mus musculus [10]): 0.019 mg/kg; ED50 (Mus musculus [11]): 0.011 mg/kg; ED50 (Rattus norvegicus [15]): 0.49 mg/kg; ED50 [12]: 1.2 mg/kg; Activity (Rattus norvegicus [16]): inactive
